Test results taken from ChEMBL document CHEMBL1132557, “Novel, potent, semisynthetic antimalarial carba analogues of the first-generation 1,2,4-trioxane artemether” (J Med Chem, 1999).

Tested on: Mus musculus
Assay: Compound was tested in vivo for antimalarial activity against Plasmodium berghei in the mice (Mus musculus) model.
Type: functional
Outline: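 Male random Swiss albino mice, 18-22 g, infected ip with 10^7 P. berghei NS-strain parasitized erythrocytes; ip dosing once daily for four consecutive days starting on infection day; vehicle methanol/PBS/DMSO (2:5:3). Parasitemia read the day after last dose; ED50 (50% suppression vs vehicle-only controls) taken from log dose vs parasitemia plot.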

Compound | ED50
C[C@H]1[C@@H](CCO)O[C@@H]2OC3(C)CC[C@H]4[C@H](C)CC[C@@H]1[C@@]24OO3 (single isomer, unassigned) | 7.81 mg/kg
C[C@H]1[C@@H](CCOC(=O)c2cccc(F)c2)O[C@@H]2OC3(C)CC[C@H]4[C@H](C)CC[C@@H]1[C@@]24OO3 (single isomer, unassigned) | 6.99 mg/kg
CO[C@H]1O[C@@H]2O[C@@]3(C)CC[C@H]4[C@H](C)CC[C@@H]([C@H]1C)[C@@]24OO3 [ARTEMETHER] | 3.15 mg/kg
C[C@H]1[C@@H](O)O[C@@H]2O[C@@]3(C)CC[C@H]4[C@H](C)CC[C@@H]1[C@@]24OO3 [ARTENIMOL] | 1.15 mg/kg

Tested on: Plasmodium falciparum
Assay: In vitro antimalarial activity against chloroquine-sensitive Plasmodium falciparum HB3
Type: functional, organism-based
Outline: (§1)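 P. falciparum kept in human erythrocytes in RPMI 1640 with 25 mM HEPES, 32 mM NaHCO3, 10% human serum, under 3% O2/4% CO2/93% N2. 48-h assay at 2% parasitemia, 0.5% hematocrit; DMSO stocks diluted in medium; triplicates. [3H]hypoxanthine (0.5 μCi) added at 24 h, harvested 24 h later; IC50 by probit interpolation of log dose-response.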

Compound | IC50
C[C@H]1[C@@H](CCO)O[C@@H]2OC3(C)CC[C@H]4[C@H](C)CC[C@@H]1[C@@]24OO3 (single isomer, unassigned) | 3.51 nM
C[C@H]1[C@@H](CCOCc2cccc(F)c2)O[C@@H]2OC3(C)CC[C@H]4[C@H](C)CC[C@@H]1[C@@]24OO3 (single isomer, unassigned) | 0.32 nM
C[C@H]1[C@@H](CCOCc2ccccc2C(F)(F)F)O[C@@H]2OC3(C)CC[C@H]4[C@H](C)CC[C@@H]1[C@@]24OO3 (single isomer, unassigned) | 1.64 nM
C[C@H]1[C@@H](CCOC(=O)c2ccccc2F)O[C@@H]2OC3(C)CC[C@H]4[C@H](C)CC[C@@H]1[C@@]24OO3 (single isomer, unassigned) | 0.53 nM
C[C@H]1[C@@H](CCOC(=O)c2ccc(F)cc2)O[C@@H]2OC3(C)CC[C@H]4[C@H](C)CC[C@@H]1[C@@]24OO3 (single isomer, unassigned) | 0.69 nM
C[C@H]1[C@@H](CCOC(=O)c2ccc(C(F)(F)F)cc2)O[C@@H]2OC3(C)CC[C@H]4[C@H](C)CC[C@@H]1[C@@]24OO3 (single isomer, unassigned) | 0.59 nM
C[C@H]1[C@@H](CCOC(=O)c2cccc(F)c2)O[C@@H]2OC3(C)CC[C@H]4[C@H](C)CC[C@@H]1[C@@]24OO3 (single isomer, unassigned) | 0.35 nM
C[C@H]1[C@@H](CCOC(=O)c2cccc(C(F)(F)F)c2)O[C@@H]2OC3(C)CC[C@H]4[C@H](C)CC[C@@H]1[C@@]24OO3 (single isomer, unassigned) | 0.64 nM
C[C@H]1[C@@H](CCOCc2ccc(C(F)(F)F)cc2)O[C@@H]2OC3(C)CC[C@H]4[C@H](C)CC[C@@H]1[C@@]24OO3 (single isomer, unassigned) | 4.24 nM
C[C@H]1[C@@H](CCOCc2ccc(F)cc2)O[C@@H]2OC3(C)CC[C@H]4[C@H](C)CC[C@@H]1[C@@]24OO3 (single isomer, unassigned) | 0.73 nM
C[C@@H]1CC[C@H]2[C@@H](C)C(=O)O[C@@H]3O[C@@]4(C)CC[C@@H]1[C@]32OO4 [ARTEMISININ] | 3.04 nM
C[C@H]1[C@@H](O)O[C@@H]2O[C@@]3(C)CC[C@H]4[C@H](C)CC[C@@H]1[C@@]24OO3 [ARTENIMOL] | 1.04 nM

Tested on: Plasmodium falciparum
Assay: In vitro antimalarial activity against chloroquine-sensitive Plasmodium falciparum K1
Type: functional, organism-based
Outline: as §1

Compound | IC50
C[C@H]1[C@@H](CCOCc2ccc(C(F)(F)F)cc2)O[C@@H]2OC3(C)CC[C@H]4[C@H](C)CC[C@@H]1[C@@]24OO3 (single isomer, unassigned) | 3.75 nM

Tested on: Plasmodium falciparum
Assay: In vitro antimalarial activity against chloroquine-resistant Plasmodium falciparum K1

Compound | IC50
C[C@H]1[C@@H](CCO)O[C@@H]2OC3(C)CC[C@H]4[C@H](C)CC[C@@H]1[C@@]24OO3 (single isomer, unassigned) | 6.67 nM
C[C@H]1[C@@H](CCOCc2cccc(F)c2)O[C@@H]2OC3(C)CC[C@H]4[C@H](C)CC[C@@H]1[C@@]24OO3 (single isomer, unassigned) | 6.43 nM
C[C@H]1[C@@H](CCOCc2ccccc2C(F)(F)F)O[C@@H]2OC3(C)CC[C@H]4[C@H](C)CC[C@@H]1[C@@]24OO3 (single isomer, unassigned) | 3.6 nM
C[C@H]1[C@@H](CCOC(=O)c2ccccc2F)O[C@@H]2OC3(C)CC[C@H]4[C@H](C)CC[C@@H]1[C@@]24OO3 (single isomer, unassigned) | 1.12 nM
C[C@H]1[C@@H](CCOC(=O)c2ccc(F)cc2)O[C@@H]2OC3(C)CC[C@H]4[C@H](C)CC[C@@H]1[C@@]24OO3 (single isomer, unassigned) | 1.92 nM
C[C@H]1[C@@H](CCOC(=O)c2ccc(C(F)(F)F)cc2)O[C@@H]2OC3(C)CC[C@H]4[C@H](C)CC[C@@H]1[C@@]24OO3 (single isomer, unassigned) | 14.2 nM
C[C@H]1[C@@H](CCOC(=O)c2cccc(F)c2)O[C@@H]2OC3(C)CC[C@H]4[C@H](C)CC[C@@H]1[C@@]24OO3 (single isomer, unassigned) | 3.78 nM
C[C@H]1[C@@H](CCOC(=O)c2cccc(C(F)(F)F)c2)O[C@@H]2OC3(C)CC[C@H]4[C@H](C)CC[C@@H]1[C@@]24OO3 (single isomer, unassigned) | 4.7 nM
C[C@H]1[C@@H](CCOCc2ccc(F)cc2)O[C@@H]2OC3(C)CC[C@H]4[C@H](C)CC[C@@H]1[C@@]24OO3 (single isomer, unassigned) | 6.08 nM
C[C@@H]1CC[C@H]2[C@@H](C)C(=O)O[C@@H]3O[C@@]4(C)CC[C@@H]1[C@]32OO4 [ARTEMISININ] | 3.6 nM
C[C@H]1[C@@H](O)O[C@@H]2O[C@@]3(C)CC[C@H]4[C@H](C)CC[C@@H]1[C@@]24OO3 [ARTENIMOL] | 2.2 nM
